Test results as given in ChEMBL document CHEMBL1155277, “Synthesis of new 4-isopropylthiazole hydrazide analogs and some derived clubbed triazole, oxadiazole ring systems--a novel class of potential antibacterial, antifungal and antitubercular agents” (Eur J Med Chem, 2009).
In brackets after ≈: the same amount, converted by molar mass.

Experiments:
Saccharomyces cerevisiae = experiment: Antimicrobial activity against Saccharomyces cerevisiae ATCC 9763 after 24 hrs by broth microdilution method; format: functional; conditions: ATCC 9763, 24 h
In short: (§1)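 Broth microdilution in tubes. Compounds were dissolved at 10 mg in 1 mL DMSO and diluted in Mueller-Hinton Broth for bacteria or Sabouraud Liquid Medium for yeasts and A. niger. Final concentrations were 1–500 µg/mL (1, 2, 4, 8, 16, 31.25, 62.5, 125, 250, 500), with DMSO at most 1% v/v. Inoculum was 10^5 cfu/mL, incubated at 37 °C for 24 h. MIC was the lowest concentration giving complete growth inhibition. Media and media-plus-DMSO served as growth controls.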

Enterococcus faecalis = experiment: Antimicrobial activity against Streptococcus faecalis ATCC 14506 after 24 hrs by broth microdilution method; format: functional; conditions: ATCC 14506, 24 h; in short: as §1
Candida tropicalis = experiment: Antimicrobial activity against Candida tropicalis ATCC 1369 after 24 hrs by broth microdilution method; format: functional; conditions: ATCC 1369, 24 h; in short: as §1
Pseudomonas aeruginosa = experiment: Antimicrobial activity against Pseudomonas aeruginosa ATCC 10145 after 24 hrs by broth microdilution method; format: functional; conditions: ATCC 10145, 24 h; in short: as §1
Escherichia coli = experiment: Antimicrobial activity against Escherichia […] after 24 hrs by broth microdilution method; format: functional; in short: as §1
[1] = tested on: Mycobacterium tuberculosis; experiment: Antitubercular activity against Mycobacterium tuberculosis H37Rv after 21 days by broth dilution assay; format: functional; conditions: 504 h
In short: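 H37Rv frozen stock in Middlebrook 7H9 broth with 10% albumin-dextrose-catalase and 0.2% glycerol, thawed and diluted to 10⁵ cfu mL⁻¹. Compounds dissolved in DMSO, diluted in broth (final DMSO 1.3%). U-tubes inoculated, incubated 37 °C for 21 days. Growth scored visually against drug-free and inoculum-free controls and isoniazid. MIC = lowest concentration inhibiting […] of starting population.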

Staphylococcus aureus = experiment: Antimicrobial activity against Staphylococcus aureus ATCC 11632 after 24 hrs by broth microdilution method; format: functional; conditions: ATCC 11632, 24 h; in short: as §1
Bacillus subtilis = experiment: Antimicrobial activity against Bacillus subtilis ATCC 60511 after 24 hrs by broth microdilution method; format: functional; conditions: ATCC 60511, 24 h; in short: as §1
Klebsiella pneumoniae = experiment: Antimicrobial activity against Klebsiella pneumoniae ATCC 10031 after 24 hrs by broth microdilution method; format: functional; conditions: ATCC 10031, 24 h; in short: as §1
Aspergillus niger = experiment: Antimicrobial activity against Aspergillus niger ATCC 6275 after 24 hrs by broth microdilution method; format: functional; conditions: ATCC 6275, 24 h; in short: as §1
A549 [2] = experiment: Cytotoxicity against human A549 cell at 250 uM by MTT assay relative to control; format: cell-based; conditions: a549, 250 µM
In short: (§2)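 A549 lung adenocarcinoma cells were grown with 10% and 0.2% FBS. Compounds were held as 10 mM DMSO stocks and diluted in culture medium; cells were treated at 250 µM. Viability was read by MTT reduction against untreated cells and a DMSO vehicle control. The work was done as two experiments, each with triplicate readings.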

A549 [3] = experiment: Cytotoxicity against human A549 cell at 250 uM by MTT assay; format: cell-based; conditions: a549, 250 µM; in short: as §2

Compound: CC(C)c1csc(C(=O)NN)n1
- MIC (Saccharomyces cerevisiae): 250 µg/mL (≈ 1350 µM)
- MIC (Enterococcus faecalis): 125 µg/mL (≈ 675 µM)
- MIC (Candida tropicalis): 500 µg/mL (≈ 2700 µM)
- MIC (Pseudomonas aeruginosa): 125 µg/mL (≈ 675 µM)
- MIC (Escherichia coli): 125 µg/mL (≈ 675 µM)
- MIC [1]: 125 µg/mL (≈ 675 µM)
- MIC (Staphylococcus aureus): 250 µg/mL (≈ 1350 µM)
- MIC (Bacillus subtilis): 250 µg/mL (≈ 1350 µM)
- MIC (Klebsiella pneumoniae): 250 µg/mL (≈ 1350 µM)
- MIC (Aspergillus niger): 125 µg/mL (≈ 675 µM)

Compound: CC(=O)N1N=C(c2nc(C(C)C)cs2)OC1c1cccc(Cl)c1Cl (stereo unspecified)
- MIC (Saccharomyces cerevisiae): 16 µg/mL (≈ 41.6 µM)
- MIC (Enterococcus faecalis): 16 µg/mL (≈ 41.6 µM)
- MIC (Candida tropicalis): 16 µg/mL (≈ 41.6 µM)
- MIC (Pseudomonas aeruginosa): 31.2 µg/mL (≈ 81.3 µM)
- MIC (Escherichia coli): 125 µg/mL (≈ 325 µM)
- MIC [1]: 62.5 µg/mL (≈ 163 µM)
- MIC (Staphylococcus aureus): 125 µg/mL (≈ 325 µM)
- MIC (Bacillus subtilis): 16 µg/mL (≈ 41.6 µM)
- MIC (Klebsiella pneumoniae): 125 µg/mL (≈ 325 µM)
- MIC (Aspergillus niger): 31.2 µg/mL (≈ 81.3 µM)

Compound: CC(C)c1csc(C(=O)N/N=C/c2ccc(O)cc2)n1
- MIC (Saccharomyces cerevisiae): 31.2 µg/mL (≈ 108 µM)
- MIC (Enterococcus faecalis): 125 µg/mL (≈ 432 µM)
- MIC (Candida tropicalis): 16 µg/mL (≈ 55.3 µM)
- MIC (Pseudomonas aeruginosa): 16 µg/mL (≈ 55.3 µM)
- MIC (Escherichia coli): 31.2 µg/mL (≈ 108 µM)
- MIC [1]: 125 µg/mL (≈ 432 µM)
- MIC (Staphylococcus aureus): 125 µg/mL (≈ 432 µM)
- MIC (Bacillus subtilis): 125 µg/mL (≈ 432 µM)
- MIC (Klebsiella pneumoniae): 31.2 µg/mL (≈ 108 µM)
- MIC (Aspergillus niger): 31.2 µg/mL (≈ 108 µM)

Compound: C/C(=N/NC(=O)c1nc(C(C)C)cs1)c1ccc(O)cc1
- MIC (Saccharomyces cerevisiae): 31.2 µg/mL (≈ 103 µM)
- MIC (Enterococcus faecalis): 125 µg/mL (≈ 412 µM)
- MIC (Candida tropicalis): 31.2 µg/mL (≈ 103 µM)
- MIC (Pseudomonas aeruginosa): 125 µg/mL (≈ 412 µM)
- MIC (Escherichia coli): 125 µg/mL (≈ 412 µM)
- MIC [1]: 125 µg/mL (≈ 412 µM)
- MIC (Staphylococcus aureus): 125 µg/mL (≈ 412 µM)
- MIC (Bacillus subtilis): 250 µg/mL (≈ 824 µM)
- MIC (Klebsiella pneumoniae): 250 µg/mL (≈ 824 µM)
- MIC (Aspergillus niger): 125 µg/mL (≈ 412 µM)

Compound: COc1cc(C2OC(c3nc(C(C)C)cs3)=NN2C(C)=O)cc(OC)c1OC (stereo unspecified)
- MIC (Saccharomyces cerevisiae): 31.2 µg/mL (≈ 77.1 µM)
- MIC (Enterococcus faecalis): 16 µg/mL (≈ 39.5 µM)
- MIC (Candida tropicalis): 16 µg/mL (≈ 39.5 µM)
- Activity (A549 [2]): 50%
- MIC (Pseudomonas aeruginosa): 16 µg/mL (≈ 39.5 µM)
- MIC (Escherichia coli): 31.2 µg/mL (≈ 77.1 µM)
- MIC [1]: 31.2 µg/mL (≈ 77.1 µM)
- MIC (Staphylococcus aureus): 62.5 µg/mL (≈ 154 µM)
- MIC (Bacillus subtilis): 16 µg/mL (≈ 39.5 µM)
- MIC (Klebsiella pneumoniae): 31.2 µg/mL (≈ 77.1 µM)
- MIC (Aspergillus niger): 16 µg/mL (≈ 39.5 µM)

Compound: CC(C)c1csc(C(=O)N/N=C/c2cccc(Cl)c2Cl)n1
- MIC (Saccharomyces cerevisiae): 16 µg/mL (≈ 46.7 µM)
- MIC (Enterococcus faecalis): 31.2 µg/mL (≈ 91.3 µM)
- MIC (Candida tropicalis): 31.2 µg/mL (≈ 91.3 µM)
- MIC (Pseudomonas aeruginosa): 31.2 µg/mL (≈ 91.3 µM)
- MIC (Escherichia coli): 16 µg/mL (≈ 46.7 µM)
- MIC [1]: 125 µg/mL (≈ 365 µM)
- MIC (Staphylococcus aureus): 250 µg/mL (≈ 730 µM)
- MIC (Bacillus subtilis): 31.2 µg/mL (≈ 91.3 µM)
- MIC (Klebsiella pneumoniae): 31.2 µg/mL (≈ 91.3 µM)
- MIC (Aspergillus niger): 125 µg/mL (≈ 365 µM)

Compound: C/C(=N/NC(=O)c1nc(C(C)C)cs1)c1ccc(Br)cc1
- MIC (Saccharomyces cerevisiae): 31.2 µg/mL (≈ 85.3 µM)
- MIC (Enterococcus faecalis): 250 µg/mL (≈ 683 µM)
- MIC (Candida tropicalis): 125 µg/mL (≈ 341 µM)
- MIC (Pseudomonas aeruginosa): 125 µg/mL (≈ 341 µM)
- MIC (Escherichia coli): 250 µg/mL (≈ 683 µM)
- MIC [1]: 31.2 µg/mL (≈ 85.3 µM)
- MIC (Staphylococcus aureus): 250 µg/mL (≈ 683 µM)
- MIC (Bacillus subtilis): 125 µg/mL (≈ 341 µM)
- MIC (Klebsiella pneumoniae): 125 µg/mL (≈ 341 µM)
- MIC (Aspergillus niger): 125 µg/mL (≈ 341 µM)

Compound: OC(Cn1cncn1)(Cn1cncn1)c1ccc(F)cc1F [FLUCONAZOLE]
- MIC (Saccharomyces cerevisiae): ≤ 1 µg/mL
- MIC (Candida tropicalis): ≤ 1 µg/mL
- MIC (Aspergillus niger): ≤ 1 µg/mL

Compound: C/C(=N/NC(=O)c1nc(C(C)C)cs1)c1ccc(C)cc1
- MIC (Saccharomyces cerevisiae): 125 µg/mL (≈ 415 µM)
- MIC (Enterococcus faecalis): 125 µg/mL (≈ 415 µM)
- MIC (Candida tropicalis): 250 µg/mL (≈ 829 µM)
- MIC (Pseudomonas aeruginosa): 250 µg/mL (≈ 829 µM)
- MIC (Escherichia coli): 250 µg/mL (≈ 829 µM)
- MIC [1]: 125 µg/mL (≈ 415 µM)
- MIC (Staphylococcus aureus): 250 µg/mL (≈ 829 µM)
- MIC (Bacillus subtilis): 250 µg/mL (≈ 829 µM)
- MIC (Klebsiella pneumoniae): 125 µg/mL (≈ 415 µM)
- MIC (Aspergillus niger): 500 µg/mL (≈ 1660 µM)

Compound: CC(=O)N1N=C(c2nc(C(C)C)cs2)OC1c1ccc(O)cc1 (stereo unspecified)
- MIC (Saccharomyces cerevisiae): 31.2 µg/mL (≈ 94.3 µM)
- MIC (Enterococcus faecalis): 31.2 µg/mL (≈ 94.3 µM)
- MIC (Candida tropicalis): 16 µg/mL (≈ 48.3 µM)
- Activity (A549 [3]): Active
- MIC (Pseudomonas aeruginosa): 31.2 µg/mL (≈ 94.3 µM)
- MIC (Escherichia coli): 16 µg/mL (≈ 48.3 µM)
- MIC [1]: 31.2 µg/mL (≈ 94.3 µM)
- MIC (Staphylococcus aureus): 125 µg/mL (≈ 377 µM)
- MIC (Bacillus subtilis): 16 µg/mL (≈ 48.3 µM)
- MIC (Klebsiella pneumoniae): 31.2 µg/mL (≈ 94.3 µM)
- MIC (Aspergillus niger): 16 µg/mL (≈ 48.3 µM)

Compound: CC(=O)NNC(=O)c1nc(C(C)C)cs1
- MIC (Saccharomyces cerevisiae): 500 µg/mL (≈ 2200 µM)
- MIC (Enterococcus faecalis): 125 µg/mL (≈ 550 µM)
- MIC (Candida tropicalis): 125 µg/mL (≈ 550 µM)
- MIC (Pseudomonas aeruginosa): 125 µg/mL (≈ 550 µM)
- MIC (Escherichia coli): 250 µg/mL (≈ 1100 µM)
- MIC [1]: 125 µg/mL (≈ 550 µM)
- MIC (Staphylococcus aureus): 500 µg/mL (≈ 2200 µM)
- MIC (Bacillus subtilis): 250 µg/mL (≈ 1100 µM)
- MIC (Klebsiella pneumoniae): 125 µg/mL (≈ 550 µM)
- MIC (Aspergillus niger): 500 µg/mL (≈ 2200 µM)

Compound: C/C(=N/NC(=O)c1nc(C(C)C)cs1)c1ccc([N+](=O)[O-])cc1
- MIC (Saccharomyces cerevisiae): 500 µg/mL (≈ 1500 µM)
- MIC (Enterococcus faecalis): 250 µg/mL (≈ 752 µM)
- MIC (Candida tropicalis): 125 µg/mL (≈ 376 µM)
- MIC (Pseudomonas aeruginosa): 250 µg/mL (≈ 752 µM)
- MIC (Escherichia coli): 250 µg/mL (≈ 752 µM)
- MIC [1]: 125 µg/mL (≈ 376 µM)
- MIC (Staphylococcus aureus): 250 µg/mL (≈ 752 µM)
- MIC (Bacillus subtilis): 250 µg/mL (≈ 752 µM)
- MIC (Klebsiella pneumoniae): 250 µg/mL (≈ 752 µM)
- MIC (Aspergillus niger): 125 µg/mL (≈ 376 µM)

Compound: NNC(=O)c1ccncc1 [ISONIAZID]
- MIC [1]: 0.25 µg/mL (≈ 1.82 µM)

Compound: CC(C)c1csc(C(=O)N/N=C/c2ccccc2)n1
- MIC (Saccharomyces cerevisiae): 62.5 µg/mL (≈ 229 µM)
- MIC (Enterococcus faecalis): 125 µg/mL (≈ 457 µM)
- MIC (Candida tropicalis): 62.5 µg/mL (≈ 229 µM)
- MIC (Pseudomonas aeruginosa): 16 µg/mL (≈ 58.5 µM)
- MIC (Escherichia coli): 31.2 µg/mL (≈ 114 µM)
- MIC [1]: 250 µg/mL (≈ 915 µM)
- MIC (Staphylococcus aureus): 500 µg/mL (≈ 1830 µM)
- MIC (Bacillus subtilis): 125 µg/mL (≈ 457 µM)
- MIC (Klebsiella pneumoniae): 125 µg/mL (≈ 457 µM)
- MIC (Aspergillus niger): 31.2 µg/mL (≈ 114 µM)
